Activity calls are given as the source filed them.
What was measured:
Type in all cases: cell-based
Conditions in all cases: HepG2
[1] = molecular target: T1, Peroxisome proliferator-activated receptor delta (Homo sapiens) (UniProt Q03181); assay: Increase in transcriptional activity of human PPARbeta/delta ligand binding domain expressed in human Hep G2 cells co-transfected with Gal4-DBD by luciferase reporter gene assay
T1 sequence (whole entry): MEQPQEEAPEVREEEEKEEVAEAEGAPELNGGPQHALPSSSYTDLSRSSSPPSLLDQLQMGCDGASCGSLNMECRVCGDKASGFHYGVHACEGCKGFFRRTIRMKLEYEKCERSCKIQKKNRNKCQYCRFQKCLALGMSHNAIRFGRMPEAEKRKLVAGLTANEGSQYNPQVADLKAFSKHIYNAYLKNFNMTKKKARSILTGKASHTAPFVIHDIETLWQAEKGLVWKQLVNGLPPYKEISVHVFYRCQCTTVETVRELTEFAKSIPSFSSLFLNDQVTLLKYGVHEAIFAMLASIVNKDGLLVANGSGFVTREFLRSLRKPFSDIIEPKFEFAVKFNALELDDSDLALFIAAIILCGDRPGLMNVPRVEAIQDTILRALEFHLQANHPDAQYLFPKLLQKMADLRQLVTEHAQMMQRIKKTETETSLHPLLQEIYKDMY
Method in brief: (§1)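 HepG2 cells transfected for 4 h by calcium phosphate coprecipitation with 100 ng pGal4UAS-luciferase, 50 ng Gal4-LBD receptor vector and 300 ng CMV-β-galactosidase plasmid for normalization. Cells were washed in PBS, then refed with serum-free DMEM/F-12 containing penicillin/streptomycin and compound or 0.1% ethanol vehicle for 20 h. Luciferase read-out was normalized to β-galactosidase. Experiments were repeated at least three times.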

[2] = molecular target: T2, Thyroid hormone receptor alpha (Homo sapiens) (UniProt P10827); assay: Increase in transcriptional activity of TRalpha ligand binding domain expressed in human Hep G2 cells co-transfected with Gal4-DBD by luciferase reporter gene assay; method in brief: as §1
T2 sequence (whole entry): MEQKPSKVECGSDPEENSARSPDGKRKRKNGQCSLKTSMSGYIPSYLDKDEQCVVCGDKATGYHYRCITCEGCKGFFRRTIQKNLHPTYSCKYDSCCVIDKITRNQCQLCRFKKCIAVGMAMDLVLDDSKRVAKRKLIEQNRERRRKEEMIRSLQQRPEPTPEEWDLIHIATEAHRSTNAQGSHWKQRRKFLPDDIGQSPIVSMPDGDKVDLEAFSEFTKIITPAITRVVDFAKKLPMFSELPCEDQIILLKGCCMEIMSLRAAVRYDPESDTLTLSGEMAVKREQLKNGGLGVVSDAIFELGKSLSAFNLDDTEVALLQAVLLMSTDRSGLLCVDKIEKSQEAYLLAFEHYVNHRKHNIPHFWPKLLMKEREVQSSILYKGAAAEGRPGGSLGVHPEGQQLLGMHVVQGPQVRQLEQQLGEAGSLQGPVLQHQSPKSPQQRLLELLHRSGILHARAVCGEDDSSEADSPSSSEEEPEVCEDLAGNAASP

[3] = molecular target: T3, Peroxisome proliferator-activated receptor alpha (Homo sapiens) (UniProt Q07869); assay: Agonist activity at human PPARalpha ligand binding domain expressed in human Hep G2 cells co-transfected with Gal4-DBD by luciferase reporter gene assay
T3 sequence (whole entry): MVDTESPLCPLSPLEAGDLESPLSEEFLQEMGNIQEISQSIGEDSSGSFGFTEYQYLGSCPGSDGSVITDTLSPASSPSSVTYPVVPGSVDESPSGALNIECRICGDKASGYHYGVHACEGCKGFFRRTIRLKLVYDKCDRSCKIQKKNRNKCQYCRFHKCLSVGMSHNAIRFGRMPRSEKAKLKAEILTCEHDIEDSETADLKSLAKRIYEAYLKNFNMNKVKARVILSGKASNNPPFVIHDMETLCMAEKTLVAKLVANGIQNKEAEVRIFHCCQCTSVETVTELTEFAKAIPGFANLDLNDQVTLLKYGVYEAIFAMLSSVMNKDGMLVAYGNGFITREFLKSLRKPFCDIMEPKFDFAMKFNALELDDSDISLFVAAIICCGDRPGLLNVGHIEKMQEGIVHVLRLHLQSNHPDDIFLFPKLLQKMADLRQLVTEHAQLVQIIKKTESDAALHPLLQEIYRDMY
Method in brief: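 Gal4-LBD fusion vector (50 ng) was co-transfected with pGal4UAS-luciferase (100 ng) and pCMVβ β-galactosidase normalizer (300 ng) into HepG2 cells by calcium phosphate for 4 h. Cells were washed, then given serum-free DMEM/F-12 with ligand or 0.1% ethanol vehicle for 20 h. Luciferase was normalized to β-galactosidase.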

[4] = molecular target: Nuclear receptor subfamily 4 group A member 2 (Homo sapiens) (UniProt P43354); assay: Increase in transcriptional activity of Nurr1 ligand binding domain expressed in human Hep G2 cells co-transfected with Gal4-DBD by luciferase reporter gene assay; method in brief: as §1
Nuclear receptor subfamily 4 group A member 2 (Homo sapiens), sequence (P43354 whole entry, the tested form may be a part): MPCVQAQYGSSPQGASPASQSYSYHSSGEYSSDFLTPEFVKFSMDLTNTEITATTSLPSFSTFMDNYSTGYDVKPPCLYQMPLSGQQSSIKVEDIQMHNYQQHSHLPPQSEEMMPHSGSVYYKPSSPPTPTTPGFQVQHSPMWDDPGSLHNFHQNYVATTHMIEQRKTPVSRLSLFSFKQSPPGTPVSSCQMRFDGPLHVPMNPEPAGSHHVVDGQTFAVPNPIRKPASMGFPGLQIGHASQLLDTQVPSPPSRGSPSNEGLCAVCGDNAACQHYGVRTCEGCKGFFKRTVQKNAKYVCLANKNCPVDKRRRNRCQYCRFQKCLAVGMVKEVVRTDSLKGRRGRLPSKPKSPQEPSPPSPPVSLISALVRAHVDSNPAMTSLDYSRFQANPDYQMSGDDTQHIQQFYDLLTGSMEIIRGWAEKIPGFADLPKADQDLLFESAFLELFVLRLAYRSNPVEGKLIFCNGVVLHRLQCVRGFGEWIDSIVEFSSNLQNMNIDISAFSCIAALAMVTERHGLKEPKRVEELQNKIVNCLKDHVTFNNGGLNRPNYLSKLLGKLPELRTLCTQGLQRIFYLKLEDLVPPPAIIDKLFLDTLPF

[5] = molecular target: T4, Retinoic acid receptor alpha (Homo sapiens) (UniProt P10276); assay: Increase in transcriptional activity of RARalpha ligand binding domain expressed in human Hep G2 cells co-transfected with Gal4-DBD by luciferase reporter gene assay; method in brief: as §1
T4 sequence (whole entry): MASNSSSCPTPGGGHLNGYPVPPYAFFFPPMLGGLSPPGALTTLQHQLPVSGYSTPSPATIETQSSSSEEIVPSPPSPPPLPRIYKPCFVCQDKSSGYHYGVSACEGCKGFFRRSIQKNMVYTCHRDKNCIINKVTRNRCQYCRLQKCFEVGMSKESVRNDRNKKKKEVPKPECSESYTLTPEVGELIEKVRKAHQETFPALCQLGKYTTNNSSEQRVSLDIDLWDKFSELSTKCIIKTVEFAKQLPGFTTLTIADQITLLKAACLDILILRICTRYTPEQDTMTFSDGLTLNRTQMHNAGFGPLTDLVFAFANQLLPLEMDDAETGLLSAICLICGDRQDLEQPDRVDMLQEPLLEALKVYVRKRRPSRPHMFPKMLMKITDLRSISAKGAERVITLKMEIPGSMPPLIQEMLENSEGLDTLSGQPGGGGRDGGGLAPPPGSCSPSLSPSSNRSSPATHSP

[6] = molecular target: T5, Oxysterols receptor LXR-beta (Homo sapiens) (UniProt P55055); assay: Increase in transcriptional activity of LXRbeta ligand binding domain expressed in human Hep G2 cells co-transfected with Gal4-DBD by luciferase reporter gene assay; method in brief: as §1
T5 sequence (whole entry): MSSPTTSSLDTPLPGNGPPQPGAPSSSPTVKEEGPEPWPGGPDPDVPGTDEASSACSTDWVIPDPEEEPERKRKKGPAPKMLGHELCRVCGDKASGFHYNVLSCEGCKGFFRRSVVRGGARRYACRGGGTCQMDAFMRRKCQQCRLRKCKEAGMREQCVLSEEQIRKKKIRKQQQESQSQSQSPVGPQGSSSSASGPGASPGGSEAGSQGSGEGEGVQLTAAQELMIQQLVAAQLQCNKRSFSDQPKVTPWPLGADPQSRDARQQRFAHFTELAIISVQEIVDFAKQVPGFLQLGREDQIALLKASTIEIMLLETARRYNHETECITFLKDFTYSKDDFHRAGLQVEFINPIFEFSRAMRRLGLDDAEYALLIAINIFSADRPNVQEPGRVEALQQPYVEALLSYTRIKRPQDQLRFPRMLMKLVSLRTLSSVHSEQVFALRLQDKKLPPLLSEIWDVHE

Measured: Activity

O=C(O)[C@@H](Cc1ccccc1)Oc1ccc(-c2ccccc2)cc1
inactive: all assays above

O=C(O)[C@H](Cc1ccccc1)Oc1ccc(-c2ccccc2)cc1
not listed: [3]
inactive: all other assays above

Reference: ChEMBL document CHEMBL1151755, “Crystal structure of the peroxisome proliferator-activated receptor gamma (PPARgamma) ligand binding domain complexed with a novel partial agonist: a new region of the hydrophobic pocket could be exploited for drug design” (J Med Chem, 2008)
